From ChEMBL document CHEMBL4041463, “Pyrazolo[1,5-a]pyridine-3-carboxamide hybrids: Design, synthesis and evaluation of anti-tubercular activity” (Eur J Med Chem, 2017)
In brackets after ≈: the same amount, converted by molar mass.

Tests used:
Format in all cases: functional
[1] = tested on: Mycobacterium tuberculosis; experiment: Antitubercular activity against Mycobacterium tuberculosis H37Ra harboring pTYOK in UAIRa broth culture assessed as concentration required to reduce relative luminescence unit to <10% measured after 4 days by autoluminescence assay; conditions: 96 h
[2] = tested on: Mycobacterium tuberculosis; experiment: Antitubercular activity against isoniazid resistant Mycobacterium tuberculosis ATCC 35822 after 5 days; conditions: ATCC 35822, 120 h
In short: (§1)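 Ten-point two-fold DMSO dilutions in 7H9-Tw-OADC, final DMSO 2%, top concentration 200 µM. Incubated 5 days; growth read as OD590. Controls: medium/DMSO background, 100 µM rifampicin, DMSO-only, plus rifampicin dose-response. Gompertz fit of % growth; MIC taken as onset of zero growth. Plate acceptance: OD590 >0.2 in maximum-growth wells and rifampicin MIC within 3-fold of expected.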

[3] = tested on: Mycobacterium tuberculosis; experiment: Antitubercular activity against rifampicin resistant Mycobacterium tuberculosis ATCC 35828 after 5 days; conditions: ATCC 35828, 120 h; in short: as §1
[4] = tested on: Mycobacterium tuberculosis; experiment: Antitubercular activity against isoniazid resistant Mycobacterium tuberculosis H37Rv harboring KAtG Y155 deletion mutant after 5 days; in short: as §1
[5] = tested on: Mycobacterium tuberculosis; experiment: Antitubercular activity against rifampicin resistant Mycobacterium tuberculosis H37Rv harboring rpoB S522L mutant after 5 days; in short: as §1
[6] = tested on: Mycobacterium tuberculosis; experiment: Antitubercular activity against fluoroquinolone resistant Mycobacterium tuberculosis H37Rv harboring gyrB D94N mutant after 5 days; in short: as §1

Row | Structure (SMILES) | MIC [1] [µg/mL] | MIC [2] [µg/mL] | MIC [3] [µg/mL] | MIC [4] [µg/mL] | MIC [5] [µg/mL] | MIC [6] [µg/mL]
1 | CCc1nn2ccc(Cl)cc2c1C(=O)NCC1CCN(CC23CC4CC(CC(C4)C2)C3)CC1 | 3 (≈ 6.4 µM) | – | – | – | – | –
2 | Cc1ccn2nc(C)c(C(=O)NCc3ccc(N4CCC(Oc5ccc(OC(F)(F)F)cc5)CC4)cc3)c2c1 | 0.03 (≈ 0.0557 µM) | – | – | – | – | –
3 | CO[C@H]1/C=C/O[C@@]2(C)Oc3c(C)c(O)c4c(O)c(c(/C=N/N5CCN(C)CC5)c(O)c4c3C2=O)NC(=O)/C(C)=C\C=C\[C@H](C)[C@H](O)[C@@H](C)[C@@H](O)[C@@H](C)[C@H](OC(C)=O)[C@@H]1C [RIFAMPIN] | 0.03 (≈ 0.0365 µM) | 0.007 (≈ 0.00851 µM) | > 41 | 0.016 (≈ 0.0194 µM) | 0.42 (≈ 0.51 µM) | 0.017 (≈ 0.0207 µM)
4 | CCc1nn2ccc(Cl)cc2c1C(=O)NCc1ccc(-c2ccc(OC(F)(F)F)cc2)nc1 | 0.1 (≈ 0.211 µM) | – | – | – | – | –
5 | CCc1nn2ccc(Cl)cc2c1C(=O)NC[C@H]1CN(c2ccc(N3CCOCC3)c(F)c2)C(=O)O1 | > 10 | – | – | – | – | –
6 | C[C@H]1COc2c(N3CCN(C)CC3)c(F)cc3c(=O)c(C(=O)O)cn1c23.C[C@H]1COc2c(N3CCN(C)CC3)c(F)cc3c(=O)c(C(=O)O)cn1c23.O [LEVOFLOXACIN] | – | 0.59 | 0.63 | 0.44 | 0.37 | 10
7 | Cc1ccn2nc(C)c(C(=O)NCc3ccc(OC(F)(F)F)cc3)c2c1 | 3 (≈ 8.26 µM) | – | – | – | – | –
8 | CCc1nn2ccc(Cl)cc2c1C(=O)NC/C=C(\C)CCC=C(C)C | 0.3 (≈ 0.834 µM) | – | – | – | – | –
9 | NNC(=O)c1ccncc1 [ISONIAZID] | 0.41 (≈ 2.99 µM) | > 27 | 0.11 (≈ 0.802 µM) | >27 | 0.056 (≈ 0.408 µM) | 0.088 (≈ 0.642 µM)
